Screening data deposited in PubChem BioAssay by Johns Hopkins Ion Channel Center.
Kir21 block: blocks the mouse Kir2.1 inward-rectifier potassium channel. B-score at 10 µM. P35561. 310,000 tested, 0.85% active. AID 1672. HEK293-Kir2.1, FluxOR thallium flux fluorescence; hits give low values;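 active means fluorescence ratio B-score at or below minus 3 SD of library scores, with starting-brightness B-score within 2 SD, cut at about -4.2 in these data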;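 further: channel flux triggered by added potassium and thallium sulfate stimulus; B-score of peak minus minimum fluorescence over baseline after thallium stimulus; more negative B-score means stronger Kir2.1 block with less thallium influx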
KCNQ1 pot: potentiators or activators of human KCNQ1 potassium channel. CHO-K1 KCNQ1, thallium flux FluxOR fluorescence; hits give high values. B-score at 10 µM. AID 2648. 310,000 tested, 0.35% active;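 active means fluorescence ratio B-score, a plate-corrected score, at least three library SD, with initial intensity B-score within 5 SD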
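Assay system: stable KCNQ1 CHO-K1 line; medium: assay buffer, equal DMSO in all wells; timing: 90 min dye loading and 20 min compound exposure, both at room temperature; technique: kinetic FluxOR thallium fluorescence, 10-s 1-Hz baseline, 110-s post-stimulus read; read-out basis: B score of baseline-normalized fluorescence ratio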
hERG protect: compounds protecting human hERG from proarrhythmic drug block; 310,000 tested, 0.51% active; activation (rescue from dofetilide block), less the hit threshold, % at 10 µM; CHO-hERG, FluxOR thallium flux, dofetilide IC70 present; Q12809;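 active means activation above the mean of controls blocked by dofetilide plus 5 SD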;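 further: thallium influx through hERG after potassium depolarization seen as dye fluorescence rise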
KCNK9 block: blocks the human KCNK9 two-pore domain potassium channel; 310,000 tested, 1.2% active; B-score at 10 µM; Q9NPC2; HEK293 KCNK9, FluxOR thallium flux fluorescence; hits give low values;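 active means ratio B-score over 3 SD below the library mean, with starting fluorescence within 5 SD of its mean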;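 further: negative B-score means less thallium flux so channel inhibition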
KCNQ1 inh: human KCNQ1 channel inhibition; CHO-K1 KCNQ1, FluxOR thallium flux fluorescence; hits give high values; 310,000 tested, 1.3% active; AID 2642; P51787; B-score at 10 µM;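 active means compounds whose thallium flux B-score, printed positive for inhibition, exceeds three library SD while starting fluorescence stays within three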;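 further: channel opened by potassium depolarization with thallium stimulus after 20 min compound exposure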
KCNK3 block: human KCNK3 channel inhibition, primary screen. O14649. CHO-KCNK3 thallium flux, FluxOR fluorescence; hits give low values. B-score at 10 µM. 340,000 tested, 0.84% active. AID 602410;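 active means B-score under library mean minus 4 SD, starting fluorescence ratio at most library mean plus 5 SD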;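 further: more negative B-score means stronger inhibition of thallium flux through KCNK3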
Target sequence (O14649 whole entry, looked up): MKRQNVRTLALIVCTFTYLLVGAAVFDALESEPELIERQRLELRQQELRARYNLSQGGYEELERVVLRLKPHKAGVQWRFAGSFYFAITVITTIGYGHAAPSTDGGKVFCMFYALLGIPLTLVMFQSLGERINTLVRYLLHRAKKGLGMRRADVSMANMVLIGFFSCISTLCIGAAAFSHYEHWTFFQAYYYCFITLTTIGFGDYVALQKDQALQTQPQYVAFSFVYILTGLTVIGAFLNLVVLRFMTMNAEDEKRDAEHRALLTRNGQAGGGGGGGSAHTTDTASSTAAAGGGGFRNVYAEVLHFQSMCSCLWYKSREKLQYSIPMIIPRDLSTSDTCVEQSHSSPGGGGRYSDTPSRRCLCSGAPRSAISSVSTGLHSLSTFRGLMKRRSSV
KCNK3 inh conf: human KCNK3 channel inhibition, confirmation assay; CHO-KCNK3 thallium flux, FluxOR fluorescence; 0% buffer, 100% carvedilol maximal block; shares compounds with KCNK3 block; AID 651638; ratio percent of control, % at 10 µM; 2,400 tested, 99% active;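 active means ratio percent of control, averaged over triplicates, above buffer control mean plus 5 SD, cut at about 64% in these data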;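 further: ratio is the fluorescence rise from min to max over baseline after thallium stimulus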
KCNK3 uninduced: KCNK3 inhibitor counter-screen hit in non-induced cells; shares compounds with KCNK3 block; non-induced KCNK3 parental cells, FluxOR thallium flux; hits give low values; thallium flux ratio (lower = more inhibition) at 10 µM; 2,400 tested, 40% active; AID 651747;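 active means thallium flux ratio, averaged over three wells, more than 5 SD below the buffer control mean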;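 further: host cells are CHO cells without KCNK3 induction; ratio is peak minus trough fluorescence over baseline then normalized to buffer controls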
Starred values were filed as active, the others as inactive. This is a sample that favours compounds with a hit; in the whole collection about 3.7% have one here.

How did CCOC(=O)N1CCC(N2CCCC(CO)(Cc3cccc(OC)c3)C2)CC1 (stereo not drawn) do in these assays?
Kir21 block: 1.1; KCNQ1 pot: inactive; hERG protect: -6; KCNK9 block: inactive; KCNQ1 inh: inactive; KCNK3 block: inactive

Results for O=C(NCc1ccccn1)C1CCCN(S(=O)(=O)c2cc(Cl)ccc2Cl)C1 (stereo not drawn) ?
KCNK3 block: inactive

What do the screens show for `Cc1nnc(SCC(=O)Nc2nsc(-c3ccc(C(C)(C)C)cc3)n2)s1`?
Kir21 block: 0.01; KCNQ1 pot: inactive; hERG protect: -14; KCNK9 block: inactive; KCNQ1 inh: inactive; KCNK3 block: -9.9*; KCNK3 inh conf: 102*; KCNK3 uninduced: inactive

What do the screens show for `COc1ccc(S(=O)(=O)N2CCCCC2)cc1NC(=O)CCC(=O)N1CCC(c2ccccc2)=N1`?
KCNK3 block: inactive

How did CCCCOc1ccc2ccccc2c1C=O do in these assays?
Kir21 block: -0.47; KCNQ1 pot: inactive; hERG protect: -4; KCNK9 block: inactive; KCNQ1 inh: inactive; KCNK3 block: -15*; KCNK3 inh conf: 129*; KCNK3 uninduced: inactive

How did COc1ccc(NC(=O)COc2cccc3c2CCN(C)C3=O)c(OC)c1 do in these assays?
Kir21 block: 0.23; KCNQ1 pot: inactive; hERG protect: -10; KCNK9 block: inactive; KCNQ1 inh: inactive; KCNK3 block: inactive

What do the screens show for `CCOC(=O)c1ccc(NC(=O)CSc2nnc(CCc3ccc(C)o3)n2-c2ccccc2)cc1`?
Kir21 block: -1.6; KCNQ1 pot: inactive; hERG protect: -10; KCNK9 block: inactive; KCNQ1 inh: inactive; KCNK3 block: -17*; KCNK3 inh conf: 90*; KCNK3 uninduced: inactive

Results for O=C(NCCc1ccc(F)cc1)Nc1ccc([N+](=O)[O-])cc1 ?
Kir21 block: 1.6; KCNQ1 pot: inactive; hERG protect: -16; KCNK9 block: inactive; KCNQ1 inh: inactive; KCNK3 block: inactive

What do the screens show for `CC(C)N1C(=O)C(=O)N(CC(=O)N2c3ccccc3NC(=O)CC2C)C1=O` (stereo not drawn)?
KCNK3 block: inactive

What do the screens show for `O=C(Nc1ccccc1N1CCOCC1)c1cccc(Oc2ccccc2)c1`?
Kir21 block: 0.02; KCNQ1 pot: inactive; hERG protect: -7; KCNK9 block: inactive; KCNQ1 inh: inactive; KCNK3 block: -9.6*; KCNK3 inh conf: 96*; KCNK3 uninduced: inactive

What do the screens show for `CC1(C)CC(=O)C=C(Nc2ccc(Cl)c(Br)c2)C1`?
Kir21 block: -0.18; KCNQ1 pot: inactive; hERG protect: -4; KCNK9 block: inactive; KCNQ1 inh: inactive; KCNK3 block: -10*; KCNK3 inh conf: 114*; KCNK3 uninduced: 0.15*

Results for CN(c1ccc(Cl)cc1)c1cc(=O)n(C)c2ccccc12 ?
Kir21 block: -7*; KCNQ1 pot: inactive; hERG protect: -5; KCNK9 block: inactive; KCNQ1 inh: inactive; KCNK3 block: -8.8*; KCNK3 inh conf: 98*; KCNK3 uninduced: inactive

What do the screens show for `COc1ccc(/C=C2\SC(=S)NC2=O)cc1OS(=O)(=O)c1ccc(NC(C)=O)cc1`?
Kir21 block: 0.57; KCNQ1 pot: inactive; hERG protect: -26; KCNK9 block: inactive; KCNQ1 inh: 13*; KCNK3 block: -10*; KCNK3 inh conf: 124*; KCNK3 uninduced: inactive

How did COc1ccccc1-n1c(SCC(=O)Nc2ccccc2F)nc2[nH]ncc2c1=O do in these assays?
Kir21 block: 0.02; KCNQ1 pot: inactive; hERG protect: -14; KCNK9 block: inactive; KCNQ1 inh: inactive; KCNK3 block: -9.6*; KCNK3 inh conf: 114*; KCNK3 uninduced: inactive

What do the screens show for `COc1ccc(C)cc1NC(=O)c1cc2ccccc2cc1OCC(=O)NCc1ccco1`?
Kir21 block: -0.14; KCNQ1 pot: inactive; hERG protect: 0; KCNK9 block: inactive; KCNQ1 inh: inactive; KCNK3 block: -14*; KCNK3 inh conf: 109*; KCNK3 uninduced: inactive

How did O=C1Nc2ccccc2C12OCC(COc1ccc(Cl)cc1)O2 (stereo not drawn) do in these assays?
Kir21 block: 1.3; KCNQ1 pot: inactive; hERG protect: -17; KCNK9 block: inactive; KCNQ1 inh: inactive; KCNK3 block: -10*; KCNK3 inh conf: 108*; KCNK3 uninduced: inactive

What do the screens show for `COc1ccccc1Oc1ccc(S(=O)(=O)N2CCCCC2C)cc1` (stereo not drawn)?
Kir21 block: 0.63; KCNQ1 pot: inactive; hERG protect: -12; KCNK9 block: inactive; KCNQ1 inh: inactive; KCNK3 block: -12*; KCNK3 inh conf: 108*; KCNK3 uninduced: 0.16*

Results for CCSC1=C(C#N)C(c2ccc(C)o2)CC(=O)N1 (stereo not drawn) ?
Kir21 block: -0.72; KCNQ1 pot: inactive; hERG protect: -5; KCNK9 block: inactive; KCNQ1 inh: inactive; KCNK3 block: inactive

Results for CC1CC(=O)Nc2ccccc2N1C(=O)CN1CCN(C=O)CC1 (stereo not drawn) ?
Kir21 block: 0.79; KCNQ1 pot: inactive; hERG protect: -5; KCNK9 block: inactive; KCNQ1 inh: inactive; KCNK3 block: inactive

Results for CCOC(=O)c1sc2nc(CC(=O)OC)nc(N(C)CCc3ccccn3)c2c1C ?
Kir21 block: 0.18; KCNQ1 pot: inactive; hERG protect: -10; KCNK9 block: inactive; KCNQ1 inh: inactive; KCNK3 block: -10*; KCNK3 inh conf: 109*; KCNK3 uninduced: inactive

Results for Cc1ccc(NC(=O)c2ccccc2)cc1 ?
Kir21 block: 0.1; KCNQ1 pot: inactive; hERG protect: -13; KCNK9 block: inactive; KCNQ1 inh: inactive; KCNK3 block: inactive

Results for COc1cc(NC(=O)CCCNC(=O)c2ccc(Cl)cc2)cc(OC)c1OC ?
Kir21 block: -0.67; KCNQ1 pot: inactive; hERG protect: -5; KCNK9 block: inactive; KCNQ1 inh: inactive; KCNK3 block: inactive

How did CC1CCCN(CCCOc2ccc(Br)cc2Cl)C1 (stereo not drawn) do in these assays?
Kir21 block: -0.79; KCNQ1 pot: inactive; hERG protect: -19; KCNK9 block: inactive; KCNQ1 inh: inactive; KCNK3 block: inactive

What do the screens show for `COC(=O)[C@H](Cc1ccccc1)NC(=O)NCCc1ccc(OC)cc1`?
Kir21 block: -0.06; KCNQ1 pot: inactive; hERG protect: -9; KCNK9 block: inactive; KCNQ1 inh: inactive; KCNK3 block: inactive
